Measurements as given in ChEMBL document CHEMBL3763127, “Design, synthesis and biological evaluation of novel asperphenamate derivatives” (Eur J Med Chem, 2016).
The source made the active and inactive calls. The rule behind the calls is not given here.

Assays:
MCF7 [1] = assay: Induction of cell cycle arrest in human MCF7 cells assessed as accumulation at G2/M phase at 10 uM after 24 hrs by PI staining-based flow cytometric analysis (reference value: 19.85%); type: functional
Bel-7402 [2] = assay: Induction of cell cycle arrest in human Bel7402 cells assessed as accumulation at S phase at 20 uM after 72 hrs by PI staining-based flow cytometric analysis (reference value: 25.01%); type: functional
MCF7 [3] = assay: Induction of cell cycle arrest in human MCF7 cells assessed as accumulation at G0/G1 phase at 10 uM after 24 hrs by PI staining-based flow cytometric analysis (reference value: 50.76%); type: functional
Bel-7402 [4] = assay: Induction of autophagy in human Bel7402 cells assessed as increase in LC3-2 level at 20 and 40 uM after 48 hrs by Western blot analysis; type: functional, cell-based
Procedure, shortened: (§1)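 Cells were treated with or without compound for 48 h: MCF-7 at 5 and 10 µM, HeLa and BEL-7402 at 20 and 40 µM. Total protein (10 µg) in SDS sample buffer (pH 6.8) was run on 8–15% SDS-PAGE and transferred to PVDF. LC3-I/LC3-II were probed with HRP secondary antibody and ECL detection. The assay was repeated at least three times.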

MCF7 [5] = assay: Induction of cell cycle arrest in human MCF7 cells assessed as accumulation at S phase at 10 uM after 48 hrs by PI staining-based flow cytometric analysis (reference value: 27.09%); type: functional
MCF7 [6] = assay: Induction of cell cycle arrest in human MCF7 cells assessed as accumulation at G2/M phase at 10 uM after 72 hrs by PI staining-based flow cytometric analysis (reference value: 19.85%); type: functional
HeLa [7] = assay: Induction of cell cycle arrest in human HeLa cells assessed as accumulation at S phase at 20 uM after 72 hrs by PI staining-based flow cytometric analysis (reference value: 24.17%); type: functional
MCF7 [8] = assay: Induction of autophagy in human MCF7 cells assessed as increase in autophagosome formation at 5 and 10 uM after 72 hrs by AO staining-based fluorescence microscopic analysis; type: functional, cell-based
Procedure, shortened: (§2)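 Cells in RPMI 1640/10% FBS were exposed to compound or 0.1% DMSO for 72 h: MCF-7 at 5 and 10 µM, HeLa and BEL-7402 at 20 and 40 µM. They were incubated with […] acridine orange for 15 min, washed with PBS, and acidic vesicles were imaged by inverted fluorescence microscopy.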

Bel-7402 [9] = assay: Induction of cell cycle arrest in human Bel7402 cells assessed as accumulation at S phase at 20 uM after 48 hrs by PI staining-based flow cytometric analysis (reference value: 25.01%); type: functional
HeLa [10] = assay: Induction of apoptosis in human HeLa cells assessed as accumulation at subG1 phase at 20 uM after 72 hrs by PI staining-based flow cytometric analysis (reference value: 2.89%); type: functional
MCF7 [11] = assay: Induction of cell cycle arrest in human MCF7 cells assessed as accumulation at G0/G1 phase at 10 uM after 72 hrs by PI staining-based flow cytometric analysis (reference value: 50.76%); type: functional
HeLa [12] = assay: Induction of cell cycle arrest in human HeLa cells assessed as accumulation at G0/G1 phase at 20 uM after 48 hrs by PI staining-based flow cytometric analysis (reference value: 45.70%); type: functional
MCF7 [13] = assay: Induction of autophagy in human MCF7 cells assessed as increase in LC3-2 level at 5 to 10 uM after 48 hrs by Western blot analysis; type: functional, cell-based; procedure, shortened: as §1
MCF7 [14] = assay: Induction of apoptosis in human MCF7 cells assessed as accumulation at subG1 phase at 10 uM after 48 hrs by PI staining-based flow cytometric analysis (reference value: 2.98%); type: functional
[15] = Potency index, ratio of IC50 for cisplatin to IC50 for test compound for cytotoxicity against human Bel7402 cells; type: functional, Bel-7402
Bel-7402 [16] = assay: Induction of apoptosis in human Bel7402 cells assessed as accumulation at subG1 phase at 20 uM after 48 hrs by PI staining-based flow cytometric analysis (reference value: 2.87%); type: functional
MCF7 [17] = assay: Cytotoxicity against human MCF7 cells after 3 days by MTT assay; type: functional, cell-based; settings: MCF7, 72 h
Procedure, shortened: (§3)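 MCF-7, HeLa and BEL-7402 cells were grown in RPMI 1640 with 10% heat-inactivated FBS, 1 mM glutamine and penicillin/streptomycin at 37 °C under 5% CO2. They were exposed to compound for 3 days, then read by MTT at 570 nm. Viability was taken as treated/control absorbance, and IC50 was derived from it. Values are mean SD of three independent experiments.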

MCF7 [18] = assay: Potency index, ratio of IC50 for cisplatin to IC50 for test compound for cytotoxicity against human MCF7 cells; type: functional
Bel-7402 [19] = assay: Induction of autophagy in human Bel7402 cells assessed as autophagic cell formation at 20 uM after 72 hrs by MDC staining-based flow cytometric analysis (reference value: 3.94%); type: functional
Bel-7402 [20] = assay: Induction of cell cycle arrest in human Bel7402 cells assessed as accumulation at G2/M phase at 20 uM after 48 hrs by PI staining-based flow cytometric analysis (reference value: 22.26%); type: functional
MCF7 [21] = assay: Induction of cell cycle arrest in human MCF7 cells assessed as accumulation at S phase at 10 uM after 24 hrs by PI staining-based flow cytometric analysis (reference value: 27.09%); type: functional
Bel-7402 [22] = assay: Induction of cell cycle arrest in human Bel7402 cells assessed as accumulation at G0/G1 phase at 20 uM after 72 hrs by PI staining-based flow cytometric analysis (reference value: 49.44%); type: functional
HeLa [23] = assay: Cytotoxicity against human HeLa cells after 3 days by MTT assay; type: functional, cell-based; settings: 72 h; procedure, shortened: as §3
Bel-7402 [24] = assay: Induction of cell cycle arrest in human Bel7402 cells assessed as accumulation at G2/M phase at 20 uM after 72 hrs by PI staining-based flow cytometric analysis (reference value: 22.26%); type: functional
HeLa [25] = assay: Induction of cell cycle arrest in human HeLa cells assessed as accumulation at S phase at 20 uM after 48 hrs by PI staining-based flow cytometric analysis (reference value: 24.17%); type: functional
HeLa [26] = assay: Induction of autophagy in human HeLa cells assessed as increase in autophagosome formation at 20 and 40 uM after 72 hrs by AO staining-based fluorescence microscopic analysis; type: functional, cell-based; procedure, shortened: as §2
MCF7 [27] = assay: Induction of apoptosis in human MCF7 cells assessed as accumulation at subG1 phase at 10 uM after 72 hrs by PI staining-based flow cytometric analysis (reference value: 2.98%); type: functional
MCF7 [28] = assay: Induction of cell cycle arrest in human MCF7 cells assessed as accumulation at S phase at 10 uM after 72 hrs by PI staining-based flow cytometric analysis (reference value: 27.09%); type: functional
Bel-7402 [29] = assay: Induction of apoptosis in human Bel7402 cells assessed as accumulation at subG1 phase at 20 uM after 72 hrs by PI staining-based flow cytometric analysis (reference value: 2.87%); type: functional
Bel-7402 [30] = assay: Induction of autophagy in human Bel7402 cells assessed as autophagic cell formation at 40 uM after 72 hrs by MDC staining-based flow cytometric analysis (reference value: 3.94%); type: functional

Compound: Cc1ccc(S(=O)(=O)N[C@H](Cc2ccccc2)C(=O)OC[C@H](Cc2ccccc2)NC(=O)c2ccccc2)cc1
- Activity (MCF7 [1]): 19.09%
- Activity (Bel-7402 [2]): 26.88%
- Activity (MCF7 [3]): 52.57%
- Activity (Bel-7402 [4]): Active
- Activity (MCF7 [5]): 28.07%
- Activity (MCF7 [6]): 20.07%
- Activity (HeLa [7]): 25.91%
- Activity (MCF7 [8]): Active
- Activity (Bel-7402 [9]): 26.01%
- Activity (HeLa [10]): 2.43%
- Activity (MCF7 [11]): 48.05%
- Activity (HeLa [12]): 50.15%
- Activity (MCF7 [13]): Active
- Activity (MCF7 [14]): 3.22%
- Ratio IC50 [15]: 1.6
- Activity (Bel-7402 [16]): 3.01%
- IC50 (MCF7 [17]): 5.87 µM
- Ratio IC50 (MCF7 [18]): 3
- Activity (Bel-7402 [19]): 23.66%
- Activity (Bel-7402 [20]): 22.8%
- Activity (MCF7 [21]): 24.98%
- Activity (Bel-7402 [22]): 45.89%
- IC50 (HeLa [23]): 16.8 µM
- Activity (Bel-7402 [24]): 22.61%
- Activity (HeLa [25]): 25.4%
- Activity (HeLa [26]): Active
- Activity (MCF7 [27]): 3.76%
- Activity (MCF7 [28]): 28.08%
- Activity (Bel-7402 [29]): 3.78%
- Activity (Bel-7402 [30]): 48.25%
